Converted amounts (≈) assume the structure as drawn. The source made the active and inactive calls. The rule behind the calls is not given here.
Tests used:
[1] = Terminal elimination half life in Sprague-Dawley rat plasma at 2 x 50 mg/kg, iv; assay type: ADME, organism-based; set-up: dose 50 mg/kg, route intravenous; details: read-out: beta t1/2 (converted)
Method in brief: (§1)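 Female Sprague–Dawley rats given two iv doses of 50 mg/kg. Levels measured in plasma, liver, kidney, brain, heart and lung. Cmax reported as ng/g for tissue and ng/mL for plasma; AUC(0–∞) as ng·h/mL. Half-life is the terminal elimination value.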

Staphylococcus aureus [2] = test: Antibacterial activity against methicillin-resistant Staphylococcus aureus NRS382; assay type: functional
Method in brief: (§2)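 CLSI broth microdilution: serial 2-fold dilutions from 0.06 to 64 μg/mL in cation-adjusted Mueller–Hinton broth, inoculum 5 × 10^5 CFU/mL, 35 °C for 18 h. MIC is the lowest concentration with no visible growth.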

[3] = Plasma clearance in Sprague-Dawley rat plasma at 2 x 50 mg/kg, iv; assay type: ADME, organism-based; set-up: dose 50 mg/kg, route intravenous
Escherichia coli = test: Antibacterial activity against Escherichia coli; assay type: functional
[4] = Inhibition of cytochrome P450; assay type: ADME
Neisseria meningitidis = test: Antibacterial activity against Neisseria meningitidis; assay type: functional
[5] = Thermodynamic aqueous solubility of the compound in 1 to 5% of glucose; assay type: physicochemical; details: 1 to 5% glucose in water; read-out: Therm_solubility
Method in brief: (§3)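 Solubility measured in an aqueous solution containing 20% hydroxypropyl-β-cyclodextrin together with 1–5% glucose.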

Canis familiaris [6] = test: Toxicity in beagle dog assessed as cardiovascular functions up to 100 mg/kg, iv; assay type: organism-based, Canis lupus familiaris, Heart; set-up: dose 100 mg/kg, route intravenous; details: in vivo
Method in brief: (§4)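 Beagle dogs given single iv infusions up to 100 mg/kg. Clinical signs and cardiovascular function, including QT interval, were monitored.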

[7] = Terminal elimination half life in Sprague-Dawley rat lung at 2 x 50 mg/kg, iv; assay type: ADME, organism-based; set-up: dose 50 mg/kg, route intravenous; details: read-out: beta t1/2 (converted); method in brief: as §1
Staphylococcus aureus [8] = test: Antibacterial activity against methicillin-susceptible Staphylococcus aureus; assay type: functional
[9] = AUC (0 to infinity) in Sprague-Dawley rat kidney at 2 x 50 mg/kg, iv; assay type: ADME, organism-based; set-up: time infinity, dose 50 mg/kg, route intravenous; method in brief: as §1
[10] = tested on: Staphylococcus haemolyticus; test: Antibacterial activity against methicillin-resistant Staphylococcus haemolyticus; assay type: functional
Staphylococcus aureus [11] = test: Antibacterial activity against community acquired methicillin-resistant Staphylococcus aureus; assay type: functional
[12] = Thermodynamic aqueous solubility of the compound in 20% hydroxypropyl-beta-cyclodextrin; assay type: physicochemical; details: 20% hydroxypropyl-beta-cyclodextrin in water; read-out: Therm_solubility; method in brief: as §3
[13] = Cmax in Sprague-Dawley rat liver at 2 x 50 mg/kg, iv; assay type: ADME, organism-based; set-up: dose 50 mg/kg, route intravenous; method in brief: as §1
Staphylococcus aureus [14] = test: Antibacterial activity against methicillin-resistant Staphylococcus aureus; assay type: functional
[15] = Cmax in Sprague-Dawley rat kidney at 2 x 50 mg/kg, iv; assay type: ADME, organism-based; set-up: dose 50 mg/kg, route intravenous; method in brief: as §1
Staphylococcus aureus [16] = test: Antibacterial activity against methicillin-resistant Staphylococcus aureus NRS385 infected in Swiss mouse; assay type: functional
Method in brief: (§5)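 Murine lethal systemic infection by intraperitoneal MRSA challenge. A single subcutaneous dose was given 5 min after infection.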

Staphylococcus aureus [17] = test: Antibacterial activity against methicillin-resistant Staphylococcus aureus NRS382 infected in Swiss mouse; assay type: functional; method in brief: as §5
[18] = Terminal elimination half life in Sprague-Dawley rat liver at 2 x 50 mg/kg, iv; assay type: ADME, organism-based; set-up: dose 50 mg/kg, route intravenous; details: read-out: beta t1/2 (converted); method in brief: as §1
Neisseria gonorrhoeae = test: Antibacterial activity against Neisseria gonorrhoeae; assay type: functional
[19] = Toxicity in iv dosed dog administered bid for 2 weeks; assay type: organism-based, Canis lupus familiaris; details: in vivo
Method in brief: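 Dogs dosed iv twice daily for 14 days; NOAEL determined, with body weight monitored.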

Canis familiaris [20] = test: Toxicity in beagle dog assessed as clinical signs of toxicity up to 100 mg/kg, iv; assay type: organism-based, Canis lupus familiaris; set-up: dose 100 mg/kg, route intravenous; details: in vivo; method in brief: as §4
[21] = AUC (0 to infinity) in Sprague-Dawley rat brain at 2 x 50 mg/kg, iv; assay type: ADME, organism-based; set-up: time infinity, dose 50 mg/kg, route intravenous; method in brief: as §1
Streptococcus pneumoniae = test: Antibacterial activity against Streptococcus pneumoniae D39 after 18 hrs by broth microdilution method; assay type: functional; details: D39, 18 h
Method in brief: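 CLSI broth microdilution with 2-fold dilutions from 0.06 to 64 μg/mL. Cation-adjusted Mueller–Hinton broth with 2.5% lysed horse blood, inoculum 5 × 10^5 CFU/mL, grown at 35 °C for 18 h in 5% CO2. MIC is the lowest concentration showing no visible growth.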

Staphylococcus aureus [22] = test: Antibacterial activity against methicillin-resistant Staphylococcus aureus NRS384 infected in Swiss mouse; assay type: functional; method in brief: as §5
[23] = Terminal elimination half life in Sprague-Dawley rat kidney at 2 x 50 mg/kg, iv; assay type: ADME, organism-based; set-up: dose 50 mg/kg, route intravenous; details: read-out: beta t1/2 (converted); method in brief: as §1
[24] = tested on: Staphylococcus epidermidis; test: Antibacterial activity against methicillin-resistant Staphylococcus epidermidis; assay type: functional
[25] = Cmax in Sprague-Dawley rat lung at 2 x 50 mg/kg, iv; assay type: ADME, organism-based; set-up: dose 50 mg/kg, route intravenous; method in brief: as §1
Staphylococcus aureus [26] = test: Antibacterial activity against methicillin-resistant Staphylococcus aureus NRS385; assay type: functional; method in brief: as §2
Staphylococcus aureus [27] = test: Antibacterial activity against methicillin-resistant Staphylococcus aureus NRS384 assessed as killing activity at 600 to 1200 mg q6h with prolonged infusion of 2 hrs; assay type: functional, organism-based
Albumin = Albumin (Homo sapiens, UniProt P02768); test: Binding affinity to human serum albumin; assay type: ADME; details: isolated protein
Sequence of Albumin (P02768 whole entry): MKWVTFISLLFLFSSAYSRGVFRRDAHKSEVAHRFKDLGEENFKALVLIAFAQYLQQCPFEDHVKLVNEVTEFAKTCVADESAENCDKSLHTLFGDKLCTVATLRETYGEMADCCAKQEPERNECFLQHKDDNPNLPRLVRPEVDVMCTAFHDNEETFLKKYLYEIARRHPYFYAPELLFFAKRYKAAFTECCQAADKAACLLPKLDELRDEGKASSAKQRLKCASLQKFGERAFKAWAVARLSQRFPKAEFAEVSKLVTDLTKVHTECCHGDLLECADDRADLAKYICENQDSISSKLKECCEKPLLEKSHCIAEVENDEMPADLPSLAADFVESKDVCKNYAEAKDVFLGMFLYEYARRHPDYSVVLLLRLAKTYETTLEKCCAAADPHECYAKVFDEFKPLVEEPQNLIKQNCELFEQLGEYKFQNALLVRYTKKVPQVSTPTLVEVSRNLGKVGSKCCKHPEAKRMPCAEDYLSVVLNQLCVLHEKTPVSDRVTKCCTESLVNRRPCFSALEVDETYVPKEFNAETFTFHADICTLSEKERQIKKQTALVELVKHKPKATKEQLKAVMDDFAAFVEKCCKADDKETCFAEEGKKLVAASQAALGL

Staphylococcus aureus [28] = test: Antibacterial activity against Staphylococcus aureus CIP54.146 after 18 hrs by broth microdilution method; assay type: functional; details: CIP54.146, 18 h
Method in brief: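 CLSI broth microdilution with serial 2-fold dilutions from 0.06 to 64 μg/mL. Cation-adjusted Mueller–Hinton broth, inoculum 5 × 10^5 CFU/mL, incubated at 35 °C for 18 h. MIC taken as the lowest concentration with no visible growth.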

Staphylococcus aureus [29] = test: Antibacterial activity against methicillin-resistant Staphylococcus aureus NRS384; assay type: functional; method in brief: as §2
[30] = AUC (0 to infinity) in Sprague-Dawley rat liver at 2 x 50 mg/kg, iv; assay type: ADME, organism-based; set-up: time infinity, dose 50 mg/kg, route intravenous; method in brief: as §1
[31] = Cmax in Sprague-Dawley rat plasma at 2 x 50 mg/kg, iv; assay type: ADME, organism-based; set-up: dose 50 mg/kg, route intravenous; method in brief: as §1
[32] = Cytotoxicity against human HepG2 cells; assay type: cell-based; details: read-out: ED50 (the source's name)
[33] = Toxicity in iv dosed rat; assay type: organism-based; details: in vivo
Method in brief: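 Rats given a single intravenous dose for maximum tolerated dose. A separate 2-week study used twice-daily intravenous dosing, with NOAEL set from clinical findings and macroscopic and microscopic examination. Safety pharmacology used single intravenous injections up to 200 mg/kg, assessing central nervous system and respiratory functions.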

Haemophilus influenzae = test: Antibacterial activity against Haemophilus influenzae; assay type: functional
Proteus mirabilis = test: Antibacterial activity against Proteus mirabilis; assay type: functional
[34] = molecular target: T1, Enoyl-[acyl-carrier-protein] reductase [NADPH] FabI (Staphylococcus aureus, UniProt Q6GI75); test: Inhibition of Staphylococcus aureus recombinant FabI using trans-2-octenoyl N-acetylcysteamine thioester as substrate preincubated for 60 mins
T1 sequence (Q6GI75 whole entry): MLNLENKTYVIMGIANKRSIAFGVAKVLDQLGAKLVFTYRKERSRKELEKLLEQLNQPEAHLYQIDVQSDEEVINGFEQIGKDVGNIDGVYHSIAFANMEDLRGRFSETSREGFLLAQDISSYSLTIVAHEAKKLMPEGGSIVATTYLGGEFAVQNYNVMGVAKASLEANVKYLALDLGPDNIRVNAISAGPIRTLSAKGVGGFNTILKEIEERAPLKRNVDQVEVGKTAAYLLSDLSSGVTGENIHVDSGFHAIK
Method in brief: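 Recombinant S. aureus FabI (2 nM) in 50 mM ADA pH 6.5, 1 mM DTT, 0.006% Triton X-100, 50 mM NaCl. Preincubated 60 min at room temperature with 40 μM NADPH, 10 μM NADP+ and inhibitor in DMSO. Reaction started with 100 μM t-o-NAC. Inhibition versus untreated samples; IC50 by Langmuir fit.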

Compound: CCc1cc(O)c(Oc2ccc(C(N)=O)cc2F)cc1F
- half-life [1]: 4.9 h
- MIC (Staphylococcus aureus [2]): 0.06 µg/mL (≈ 0.205 µM)
- clearance [3]: 107 mL/min/kg
- MIC90 (Escherichia coli): 1 µg/mL (≈ 3.41 µM)
- inhibition (INH) [4]: Active
- MIC90 (Neisseria meningitidis): 0.25 µg/mL (≈ 0.852 µM)
- solubility thermodynamic [5]: 11.3 mg/mL (≈ 38500 µM)
- Activity (Canis familiaris [6]): Non-toxic
- half-life [7]: 5.9 h
- MIC90 (Staphylococcus aureus [8]): 0.06 µg/mL (≈ 0.205 µM)
- AUC(0-inf) [9]: 20300 ng·h/mL
- MIC90 [10]: 0.5 µg/mL (≈ 1.7 µM)
- MIC90 (Staphylococcus aureus [11]): ≤ 0.03 µg/mL
- solubility thermodynamic [12]: 11.3 mg/mL (≈ 38500 µM)
- Cmax [13]: 51700 ng/g
- MIC90 (Staphylococcus aureus [14]): 0.12 µg/mL (≈ 0.409 µM)
- Cmax [15]: 63000 ng/g
- ED50 (Staphylococcus aureus [16]): 28.3 mg/kg
- ED50 (Staphylococcus aureus [17]): 19.3 mg/kg
- half-life [18]: 9.2 h
- MIC90 (Neisseria gonorrhoeae): 0.25 µg/mL (≈ 0.852 µM)
- NOAEL at 336 h [19]: 100 mg/kg/day
- Activity (Canis familiaris [20]): Non-toxic
- AUC(0-inf) [21]: 27600 ng·h/mL
- MIC (Streptococcus pneumoniae): > 32 µg/mL
- ED50 (Staphylococcus aureus [22]): 45.1 mg/kg
- half-life [23]: 8.5 h
- MIC90 [24]: 2 µg/mL (≈ 6.82 µM)
- Cmax [25]: 28900 ng/g
- MIC (Staphylococcus aureus [26]): 0.06 µg/mL (≈ 0.205 µM)
- Activity (Staphylococcus aureus [27]): Active
- Activity (Albumin): 95%
- MIC (Staphylococcus aureus [28]): 0.062 µg/mL (≈ 0.211 µM)
- MIC (Staphylococcus aureus [29]): 0.06 µg/mL (≈ 0.205 µM)
- AUC(0-inf) [30]: 105000 ng·h/mL
- Cmax [31]: 30400 ng/mL
- CC50 [32]: > 32 µg/mL
- MTD [33]: > 200 mg/kg
- MIC90 (Haemophilus influenzae): 0.5 µg/mL (≈ 1.7 µM)
- MIC90 (Proteus mirabilis): 2 µg/mL (≈ 6.82 µM)
- IC50 [34]: 12 nM
